Reference: ChEMBL document CHEMBL4732199, “Potent and orally bioavailable CDK8 inhibitors: Design, synthesis, structure-activity relationship analysis and biological evaluation” (Eur J Med Chem, 2021)

Legend:
CDK8/Cyclin C = CDK8/Cyclin C (Homo sapiens, UniProt P49336); test: Inhibition of CDK8/cyclin C (unknown origin) using RBER-IRStide as substrate incubated for 60 mins in presence of [gamma33P]ATP by scintillation counting method; type: protein-complex assay
MV4-11 = test: Growth inhibition of human MV4-11 cells after 72 hrs by resazurin staining based assay; type: functional
Outline: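 MV4-11 leukaemia cells grown in medium with 10% FBS at 37 °C, 5% CO2. Growth was read by a 72-h resazurin viability assay. GI50 was obtained by nonlinear regression and reported as mean ± standard deviation of at least two replicates.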

[1] = biological target: Protein kinase C theta type (Homo sapiens, UniProt Q04759); test: Inhibition of human full length PKCtheta using histone H1 as substrate incubated for 40 mins in presence of [gamma-33P]-ATP by scintillation counting method
Sequence of Protein kinase C theta type (Q04759 whole entry): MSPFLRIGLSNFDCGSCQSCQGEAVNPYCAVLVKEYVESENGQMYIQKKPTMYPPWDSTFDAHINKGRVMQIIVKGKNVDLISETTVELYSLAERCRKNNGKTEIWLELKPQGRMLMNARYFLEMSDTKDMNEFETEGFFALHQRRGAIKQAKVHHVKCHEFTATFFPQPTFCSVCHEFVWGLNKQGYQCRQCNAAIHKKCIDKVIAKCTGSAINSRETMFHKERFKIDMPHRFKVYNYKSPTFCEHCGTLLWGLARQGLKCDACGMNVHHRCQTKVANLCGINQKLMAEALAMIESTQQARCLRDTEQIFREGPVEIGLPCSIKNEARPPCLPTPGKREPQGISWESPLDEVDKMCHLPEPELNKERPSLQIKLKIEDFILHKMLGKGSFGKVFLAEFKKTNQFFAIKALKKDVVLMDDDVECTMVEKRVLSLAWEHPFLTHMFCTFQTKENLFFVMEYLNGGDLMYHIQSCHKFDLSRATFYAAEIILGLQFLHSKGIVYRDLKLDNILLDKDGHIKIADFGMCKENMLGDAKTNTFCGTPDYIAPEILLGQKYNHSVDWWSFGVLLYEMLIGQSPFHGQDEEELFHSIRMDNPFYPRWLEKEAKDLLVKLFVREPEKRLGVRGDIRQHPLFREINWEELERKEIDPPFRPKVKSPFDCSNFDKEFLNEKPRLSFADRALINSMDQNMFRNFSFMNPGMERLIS
Outline: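 IC50 measured in a contracted radiometric kinase assay with ATP at the experimentally determined Km(ATP) of each kinase. Apparent Ki was derived by Cheng-Prusoff: Ki = IC50/(1+[ATP]/Km(ATP)).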

HL-60 = test: Growth inhibition human HL-60 cells after 72 hrs by resazurin or MTT assay; type: functional
Outline: (§1)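 Tumour cell lines kept in RPMI-1640, DMEM or MEM with 10% FBS at 37 °C, 5% CO2, mycoplasma-free. Exposure lasted 72 h. Viability was read by MTT for adherent solid-tumour lines and by resazurin for suspension leukaemia lines. GI50 came from nonlinear regression, given as mean ± standard deviation of at least two replicates unless stated otherwise.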

Kasumi 1 = test: Growth inhibition human Kasumi-1 cells after 72 hrs by resazurin or MTT assay; type: functional; outline: as §1
KG-1 = test: Growth inhibition human KG-1 cells after 72 hrs by resazurin or MTT assay; type: functional; outline: as §1
KG-1a = test: Growth inhibition human KG-1a cells after 72 hrs by resazurin or MTT assay; type: functional; outline: as §1
MOLM-13 = test: Growth inhibition human MOLM-13 cells after 72 hrs by resazurin or MTT assay; type: functional; outline: as §1
NB-4 = test: Growth inhibition human NB4 cells after 72 hrs by resazurin or MTT assay; type: functional; outline: as §1
[2] = Effect on total STAT1 level in human MV4-11 cells at 1 to 5 times of GI50 concentration after 2 hrs by Western blot analysis; type: ADME, cell-based; conditions: mv4-11, 2 h
[3] = Growth inhibition human PL-21 cells after 72 hrs by resazurin or MTT assay; type: functional, PL21; outline: as §1
THP-1 = test: Growth inhibition human THP1 cells after 72 hrs by resazurin or MTT assay; type: functional; outline: as §1
U-937 = test: Growth inhibition human U-937 cells after 72 hrs by resazurin or MTT assay; type: functional; outline: as §1
COLO 205 = test: Growth inhibition human COLO 205 cells after 72 hrs by resazurin or MTT assay; type: functional; outline: as §1
HCT-116 = test: Growth inhibition human HCT-116 cells after 72 hrs by resazurin or MTT assay; type: functional; outline: as §1
HT-29 = test: Growth inhibition human HT-29 cells after 72 hrs by resazurin or MTT assay; type: functional; outline: as §1
PANC-1 = test: Growth inhibition human PANC-1 cells after 72 hrs by resazurin or MTT assay; type: functional; outline: as §1
A2780 = test: Growth inhibition human A2780 cells after 72 hrs by resazurin or MTT assay; type: functional; outline: as §1
MCF7 = test: Growth inhibition human MCF7 cells after 72 hrs by resazurin or MTT assay; type: functional; outline: as §1
MDA-MB-231 = test: Growth inhibition human MDA-MB-231 cells after 72 hrs by resazurin or MTT assay; type: functional; outline: as §1
MDA-MB-453 = test: Growth inhibition human MDA-MB-453 cells after 72 hrs by resazurin or MTT assay; type: functional; outline: as §1
[4] = Growth inhibition human WI38 cells after 72 hrs by resazurin or MTT assay; type: cell-based; conditions: WI-38 cells
[5] = Cmax in Sprague-Dawley rat at 5 mg/kg, iv measured up to 24 hrs by LC-MS/MS analysis; type: ADME, organism-based; design: route intravenous, dose 5 mg/kg, time <=24; conditions: in vivo
[6] = Half life in Sprague-Dawley rat at 5 mg/kg, iv measured up to 24 hrs by LC-MS/MS analysis; type: ADME, organism-based; conditions: in vivo
[7] = AUC in Sprague-Dawley rat at 5 mg/kg, iv measured up to 24 hrs by LC-MS/MS analysis; type: ADME, organism-based; design: route intravenous, dose 5 mg/kg, time <=24; conditions: in vivo
[8] = Volume of distribution at steady state in Sprague-Dawley rat at 5 mg/kg, iv measured up to 24 hrs by LC-MS/MS analysis; type: ADME, organism-based; conditions: in vivo, read-out: Vdss
[9] = Cmax in Sprague-Dawley rat at 20 mg/kg, po measured up to 24 hrs by LC-MS/MS analysis; type: ADME, organism-based; design: route oral, dose 20 mg/kg, time <=24; conditions: in vivo
[10] = Tmax in Sprague-Dawley rat at 20 mg/kg, po measured up to 24 hrs by LC-MS/MS analysis; type: ADME, organism-based; conditions: in vivo
[11] = Half life in Sprague-Dawley rat at 20 mg/kg, po measured up to 24 hrs by LC-MS/MS analysis; type: ADME, organism-based; conditions: in vivo
[12] = AUC in Sprague-Dawley rat at 20 mg/kg, po measured up to 24 hrs by LC-MS/MS analysis; type: ADME, organism-based; design: route oral, dose 20 mg/kg, time <=24; conditions: in vivo
[13] = Oral bioavailability in Sprague-Dawley rat at 20 mg/kg measured up to 24 hrs by LC-MS/MS analysis; type: ADME, organism-based; conditions: in vivo
[14] = Toxicity in BALB/c mouse assessed as interstitial pneumonitis in lung at 70 mg/kg, po administered once daily for 7 days and measured on day 15; type: organism-based; conditions: in vivo, 168 h, time 7 day
[15] = Toxicity in BALB/c mouse assessed as increase in number of alveolar macrophages at 70 mg/kg, po administered once daily for 7 days and measured on day 15; type: organism-based; conditions: in vivo, 168 h, time 7 day
[16] = Toxicity in BALB/c mouse assessed as vasculitis in blood vessels at 70 mg/kg, po administered once daily for 7 days and measured on day 15; type: organism-based; conditions: in vivo, 168 h, time 7 day
[17] = Toxicity in BALB/c mouse assessed as infiltration of inflammatory cells at 70 mg/kg, po administered once daily for 7 days and measured on day 15; type: organism-based; conditions: in vivo, 168 h, time 7 day
[18] = Toxicity in BALB/c mouse assessed as destruction of vessel walls at 70 mg/kg, po administered once daily for 7 days and measured on day 15; type: organism-based; conditions: in vivo, 168 h, time 7 day
[19] = Toxicity in BALB/c mouse assessed as pathological alterations in left femora at 70 mg/kg, po administered once daily for 7 days and measured on day 15; type: organism-based; conditions: in vivo, 168 h, time 7 day
[20] = Toxicity in BALB/c mouse assessed as B cells at 70 mg/kg, po administered once daily for 7 days and measured on day 15 by flow cytometric analysis; type: organism-based; conditions: in vivo, 168 h, time 7 day
[21] = Toxicity in BALB/c mouse assessed as dendritic cells at 70 mg/kg, po administered once daily for 7 days and measured on day 15 by flow cytometric analysis; type: organism-based; conditions: in vivo, 168 h, time 7 day
[22] = Toxicity in BALB/c mouse assessed as monocytes at 70 mg/kg, po administered once daily for 7 days and measured on day 15 by flow cytometric analysis; type: organism-based; conditions: in vivo, 168 h, time 7 day
[23] = Toxicity in BALB/c mouse assessed as neutrophils at 70 mg/kg, po administered once daily for 7 days and measured on day 15 by flow cytometric analysis; type: organism-based; conditions: in vivo, 168 h, time 7 day
[24] = Toxicity in BALB/c mouse assessed as increase in CD3-T cells at 70 mg/kg, po administered once daily for 7 days and measured on day 15 by flow cytometric analysis; type: organism-based; conditions: in vivo, 168 h, time 7 day

Sequence of CDK8/Cyclin C (P49336 whole entry): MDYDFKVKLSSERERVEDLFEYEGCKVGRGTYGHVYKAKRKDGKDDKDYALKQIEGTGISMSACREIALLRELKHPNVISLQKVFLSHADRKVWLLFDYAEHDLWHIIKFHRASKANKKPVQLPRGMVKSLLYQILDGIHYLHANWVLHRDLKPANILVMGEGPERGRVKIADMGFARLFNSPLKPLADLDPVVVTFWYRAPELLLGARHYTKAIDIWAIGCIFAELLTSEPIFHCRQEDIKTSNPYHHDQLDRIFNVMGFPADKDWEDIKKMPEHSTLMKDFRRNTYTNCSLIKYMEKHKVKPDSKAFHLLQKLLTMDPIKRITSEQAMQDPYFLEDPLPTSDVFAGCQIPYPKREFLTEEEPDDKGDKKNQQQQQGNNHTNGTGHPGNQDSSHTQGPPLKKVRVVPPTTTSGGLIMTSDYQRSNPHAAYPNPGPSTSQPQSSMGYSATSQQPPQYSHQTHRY
Sequence of CDK8/Cyclin C (P24863 whole entry, further chain): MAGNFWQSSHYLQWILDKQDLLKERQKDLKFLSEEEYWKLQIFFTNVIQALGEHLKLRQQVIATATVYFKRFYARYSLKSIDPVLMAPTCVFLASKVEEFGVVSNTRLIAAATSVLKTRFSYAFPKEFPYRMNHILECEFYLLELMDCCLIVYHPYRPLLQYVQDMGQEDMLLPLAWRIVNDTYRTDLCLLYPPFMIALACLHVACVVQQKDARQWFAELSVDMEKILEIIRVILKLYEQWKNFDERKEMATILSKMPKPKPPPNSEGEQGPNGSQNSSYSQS

For `O=C1NCCC12CCN(c1c(Cl)cncc1-c1cc3ccccc3o1)CC2`, the Ki (CDK8/Cyclin C) was 0.014 µM, the GI50 (MV4-11) was 0.36 µM and the Ki [1] was 0.109 µM. The GI50 (HL-60) was 35.3 µM, the GI50 (Kasumi 1) was > 50 µM and the GI50 (KG-1) was 7.13 µM. It also gave a GI50 (KG-1a) of 19.55 µM, a GI50 (MOLM-13) of 6.18 µM and a GI50 (NB-4) of 40.8 µM. The Activity [2] was “Non-Toxic”, the GI50 [3] was 25.4 µM and the GI50 (THP-1) was > 50 µM. The GI50 (U-937) was 1.36 µM, the GI50 (COLO 205) was > 50 µM and the GI50 (HCT-116) was 40.6 µM. The GI50 (HT-29) was 44.2 µM, the GI50 (PANC-1) was > 50 µM and the GI50 (A2780) was 21.4 µM. For the same compound, the GI50 (MCF7) was > 50 µM, the GI50 (MDA-MB-231) was 40.7 µM and the GI50 (MDA-MB-453) was 23.3 µM. The GI50 at 72 h [4] was 48.1 µM, the Cmax [5] was 14.4 µM and the half-life [6] was 0.9 h. It also gave an AUC at 24 h [7] of 9.7 µM·h, a Vd [8] of 1.11 L/kg and a Cmax [9] of 2.77 µM. It also gave a Tmax [10] of 2.75 h, a half-life [11] of 2.24 h and an AUC at 24 h [12] of 14.6 µM·h. For the same compound, the bioavailability [13] was 38%, the Activity [14] was “Non-Toxic” and the Activity [15] was “Non-Toxic”. The Activity [16] was “Non-Toxic”, the Activity [17] was “Non-Toxic” and the Activity [18] was “Non-Toxic”. The Activity [19] was “Non-Toxic”, the Activity [20] was “Non-Toxic” and the Activity [21] was “Non-Toxic”. For the same compound, the Activity [22] was “Non-Toxic”, the Activity [23] was “Non-Toxic” and the Activity [24] was “Toxic”.
With `Cn1cc(-c2ccc(-c3cncc(Cl)c3N3CCC4(CCNC4=O)CC3)cc2)cn1` the Ki (CDK8/Cyclin C) was 0.009 µM, the GI50 (MV4-11) was 0.03 µM and the Ki [1] was 0.061 µM. For the same compound, the GI50 (HL-60) was > 50 µM, the GI50 (Kasumi 1) was 37 µM and the GI50 (KG-1) was 19.98 µM. For the same compound, the GI50 (KG-1a) was 32.71 µM, the GI50 (MOLM-13) was 2.8 µM and the GI50 (NB-4) was > 50 µM. The Activity [2] was “Non-Toxic”, the GI50 [3] was 13.8 µM and the GI50 (THP-1) was > 50 µM. For the same compound, the GI50 (U-937) was 22.4 µM, the GI50 (COLO 205) was 37.7 µM and the GI50 (HCT-116) was 46.2 µM. For the same compound, the GI50 (HT-29) was 48.6 µM, the GI50 (PANC-1) was 0.55 µM and the GI50 (A2780) was 35.9 µM. For the same compound, the GI50 (MCF7) was > 50 µM, the GI50 (MDA-MB-231) was 29.9 µM and the GI50 (MDA-MB-453) was 43.1 µM. For the same compound, the GI50 at 72 h [4] was > 50 µM, the Cmax [5] was 10.6 µM and the half-life [6] was 1.08 h. It also gave an AUC at 24 h [7] of 10.5 µM·h, a Vd [8] of 1.38 L/kg and a Cmax [9] of 4.06 µM. For the same compound, the Tmax [10] was 1.33 h, the half-life [11] was 4.24 h and the AUC at 24 h [12] was 17.5 µM·h. For the same compound, the bioavailability [13] was 41%, the Activity [14] was “Toxic” and the Activity [15] was “Toxic”. The Activity [16] was “Toxic”, the Activity [17] was “Toxic” and the Activity [18] was “Toxic”. For the same compound, the Activity [19] was “Toxic”, the Activity [20] was “Non-Toxic” and the Activity [21] was “Non-Toxic”. The Activity [22] was “Non-Toxic”, the Activity [23] was “Non-Toxic” and the Activity [24] was “Toxic”.
